RGS4 inh: RGS4 inhibitors, primary screen, cell-based, HEK293 M3R inducible RGS4, calcium flux | Fluo-4 calcium flux; hits give high values; triggered by carbachol at its EC20 | 310,000 tested, 0.45% active | Regulator of G-protein signaling 4 (Homo sapiens), P49798 | B-score at 10 µM;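 active = B-score, a plate-corrected calcium signal, over three deviations above library mean, with baseline fluorescence within five deviations of library mean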;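 note: RGS4 expression induced by doxycycline in cells with stable M3 receptor; B-score is computed from the integrated fluorescence ratio over baseline after carbachol; higher B-score means a larger calcium signal and so more RGS4 inhibition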
Target sequence (P49798 whole entry, looked up): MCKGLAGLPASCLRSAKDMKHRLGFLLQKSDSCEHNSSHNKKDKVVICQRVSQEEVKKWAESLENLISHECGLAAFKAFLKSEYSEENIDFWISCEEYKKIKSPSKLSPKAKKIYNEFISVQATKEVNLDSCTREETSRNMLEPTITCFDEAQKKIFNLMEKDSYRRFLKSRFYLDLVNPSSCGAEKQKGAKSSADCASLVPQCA
RGS4 act: RGS4 potentiators or activators, primary screen, cell-based, HEK293 M3R inducible RGS4, calcium flux; carbachol calcium flux Fluo4; hits give low values; B-score at 10 µM; 310,000 tested, 0.92% active;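 active = B-score of the integrated calcium signal more than 4 SD below the library mean, with starting fluorescence not abnormally high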;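 note: negative B-score means reduced calcium response which marks RGS4 activation or potentiation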
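Detection: kinetic calcium fluorescence imaging with Fluo4-AM dye, 2 µM / Material: HEK293 cells with stable M3R and inducible RGS4 / Schedule: recording 10 s baseline at 1 Hz, 100 s post-agonist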
MrgX1 ag: agonists of human MrgX1 receptor, primary screen, HEK293 cells, Fluo-4 calcium flux. Mas-related G-protein coupled receptor member X1 (Homo sapiens), Q96LB2. Fluo-4 calcium fluorescence, agonist mode; hits give high values. B-score at 10 µM. 310,000 tested, 0.44% active. AID 588627, 2011;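 active = calcium response B-score plate-corrected fluorescence ratio at least 3 library SD, with starting fluorescence B-score inside 5 SD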
Target sequence (Q96LB2 whole entry, looked up): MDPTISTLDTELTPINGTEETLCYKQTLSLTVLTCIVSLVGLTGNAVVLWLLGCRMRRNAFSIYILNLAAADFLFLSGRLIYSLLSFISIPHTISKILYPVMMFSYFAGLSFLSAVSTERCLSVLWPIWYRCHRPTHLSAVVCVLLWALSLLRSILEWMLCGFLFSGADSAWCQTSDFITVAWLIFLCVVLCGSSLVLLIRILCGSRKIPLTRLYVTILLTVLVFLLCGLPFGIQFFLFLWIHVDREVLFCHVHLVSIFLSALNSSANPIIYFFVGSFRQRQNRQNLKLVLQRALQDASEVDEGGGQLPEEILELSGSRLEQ
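Material: MrgX1-expressing HEK293 cells / Dosing: compound as first of three additions / Incubation: overnight seeding, then 1 h dark dye loading / Signal: Fluo-4 NW calcium fluorescence / Evaluation: B-scored fluorescence response ratio / Benchmarks: positive and negative control wells on each plate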
MrgX1 allo act: positive allosteric modulators of MrgX1, primary screen, HEK293 cells, Fluo-4 calcium flux; 310,000 tested, 0.63% active; AID 588675, 2011; FDSS; hits give high values; B-score at 10 µM;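 active = plate-corrected calcium response at least 3 library SD above typical, normal starting fluorescence, not activating the receptor alone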;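 note: compound read alongside a low EC10 to EC30 dose of BAM8-22 agonist; peak minus trough fluorescence over baseline measured at the second addition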
MrgX1 antagonist: antagonists of human MrgX1 receptor, primary screen, HEK293 cells, Fluo-4 calcium flux. BAM8-22 antagonism; hits give low values. Mas-related G-protein coupled receptor member X1 (Homo sapiens), Q96LB2. 310,000 tested, 1.3% active. B-score at 10 µM;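 active = calcium-response B-score plate-corrected more than 3 library SD below zero, starting fluorescence within 5 deviations, no agonist response on first addition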;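 note: peak minus trough fluorescence over baseline after final BAM8-22 challenge near maximal dose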
MrgX1 PAM conf: MrgX1 positive allosteric modulators, duplicate retest, confirmation, HEK293 cells, Fluo-4 calcium flux. activation (ratio percentage), % at 10 µM. Fluo-4 calcium fluorescence, FDSS. 1,200 tested, 13% active. shares compounds with MrgX1 allo act;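 active = ratio at least 3 SD above the weak peptide control, stable starting fluorescence, no direct agonism earlier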;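 note: compound followed by low BAM8-22 agonist challenge near EC20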
MrgX1 ant reconf: MrgX1 receptor antagonists, duplicate retest, confirmation, HEK293 cells, Fluo-4 calcium flux | BAM8-22 calcium flux; hits give low values | AID 602420, 2012 | 2,300 tested, 19% active | remaining BAM8-22 calcium response % of control (hits give low values), % at 10 µM | shares compounds with MrgX1 antagonist;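 active = remaining agonist calcium response no higher than 100% minus 3 SD of agonist-only control wells, with starting fluorescence near control levels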;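 note: agonist BAM8-22 given at a near maximal EC90 to ECmax level; peak minus minimum fluorescence divided by baseline after agonist addition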
HEK293 Ca flux: nonspecific calcium signal in parental HEK293, confirmation, counter-screen for MrgX1 antagonist project, parental HEK293 cells, Fluo-4 calcium flux; AID 624111, 2012; Fluo-4 calcium fluorescence, FDSS; shares compounds with MrgX1 antagonist; 4,000 tested, 2% active; fluorescence ratio F(max-min)/F0 at 10 µM;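 active = duplicate-averaged calcium fluorescence ratio at least three times the standard deviation of buffer wells, a nonspecific response in parental cells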
HEK293 Ca counter: calcium response in parental HEK293 cells, primary screen, counter-screen for MrgX1 allosteric activator project, cell-based, Fluo-4 calcium flux, duplicate. shares compounds with MrgX1 antagonist. Fluo-4 fluorescence ratio; hits give high values. fluorescence ratio F(max-min)/F0 at 10 µM. 4,000 tested, 0.4% active. AID 624114, 2012;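 active = calcium fluorescence ratio, averaged over duplicates, at least 3 SD of the buffer-well ratio, meaning a nonspecific response in receptor-free cells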;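 note: untransfected parental HEK293 lacking MrgX1 used as counterscreen for MrgX1 allosteric activators; fluorescence change taken during the second addition on a kinetic imager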
HEK293 Ca cntr2: calcium response in parental HEK293 cells, primary screen, counter-screen for MrgX1 agonist project, cell-based, Fluo-4 calcium flux, duplicate, agonist mode | fluorescence ratio F(max-min)/F0 at 10 µM | Fluo-4 calcium fluorescence (FDSS); hits give high values | shares compounds with MrgX1 antagonist | 4,000 tested, 8.7% active;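 active = calcium fluorescence ratio at least three times the spread of buffer wells, meaning a non-specific response in parental cells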
Large screens that a line does not name were inactive (follow-up assays come after a bar, where shown). Most compounds without a hit are left out; they make up all but 3.5% or so of the library.

CCC1C(=NO)C(CC)C(c2ccccc2)NC1c1ccccc1 (centres undefined)	MrgX1 allo act 23.2 | MrgX1 PAM conf inactive | HEK293 Ca flux inactive | HEK293 Ca counter inactive | HEK293 Ca cntr2 inactive
CC(C)(C)NC(=O)CSc1nnc(CN2CCCCCC2=O)n1-c1ccccn1	none
Cc1cccc(C(=O)N2CCCC(CCC(=O)N3CCN(c4ccccn4)CC3)C2)c1C (centres undefined)	MrgX1 allo act 9.4 | MrgX1 PAM conf inactive | HEK293 Ca flux inactive | HEK293 Ca counter inactive | HEK293 Ca cntr2 inactive
Cc1ccc(OCC(=O)Nc2ccc(N3CCN(C(=O)c4ccco4)CC3)cc2)cc1C	MrgX1 allo act 10.2 | MrgX1 PAM conf inactive | HEK293 Ca flux inactive | HEK293 Ca counter inactive | HEK293 Ca cntr2 inactive
N/C(=N\OC(=O)COc1ccc([N+](=O)[O-])cc1)c1ccncc1	none
CC(=O)c1nn(-c2cccc(Br)c2)cc1C(=O)c1ccc(C)cc1	none
CC(CCc1ccc(O)cc1)NC1c2ccccc2-c2ccccc21 (centres undefined)	MrgX1 allo act 7.1 | MrgX1 PAM conf inactive | HEK293 Ca flux inactive | HEK293 Ca counter inactive | HEK293 Ca cntr2 inactive
O=C(Nc1ccccc1C(=O)O)c1cccc(S(=O)(=O)Nc2ccc(Br)cc2)c1	none
CCOC(=O)C1CCN(C(=O)CN2C(=O)c3cccnc3Oc3ccccc32)CC1	MrgX1 allo act 8.3 | MrgX1 PAM conf inactive | HEK293 Ca flux inactive | HEK293 Ca counter inactive | HEK293 Ca cntr2 inactive
O=C(CN1CCN(Cc2ccccc2Cl)C1=O)NCC1CCCO1 (centres undefined)	none
Cc1ccc(-c2ccc(SCC(=O)Nc3cc(C)on3)nn2)cc1	none
O=C(CCN1CCc2ccccc2C1)Nc1ccc(F)c(F)c1	MrgX1 allo act 25.3 | MrgX1 PAM conf inactive | HEK293 Ca flux inactive | HEK293 Ca counter inactive | HEK293 Ca cntr2 inactive
CC(=O)c1cc2c(cc1NC(=O)CN1CCCCC1C)OCO2 (centres undefined)	MrgX1 allo act 11 | MrgX1 PAM conf inactive | HEK293 Ca flux inactive | HEK293 Ca counter inactive | HEK293 Ca cntr2 inactive
CCN(CC)C(=O)CSc1nc(O)c(Cc2ccc(OC)cc2)c(=O)[nH]1	none
Cn1c(CN2CCCC2)nc2cc(NC(=O)c3ccc(Cl)cc3)ccc21	MrgX1 allo act 9 | MrgX1 PAM conf inactive | HEK293 Ca flux inactive | HEK293 Ca counter inactive | HEK293 Ca cntr2 inactive
CC1CCCCN1CCNC(=O)CC1Oc2ccccc2NC1=O (centres undefined)	none
CNS(=O)(=O)c1ccc(CCC(=O)N2CCN(c3ccccc3OC)CC2)cc1	MrgX1 allo act 11.5 | MrgX1 PAM conf inactive | HEK293 Ca flux inactive | HEK293 Ca counter inactive | HEK293 Ca cntr2 inactive
Cc1cccc(NCC(=O)NNC(=S)Nc2ccccc2)c1	none
O=C(Nc1ccc(S(=O)(=O)Nc2ncccn2)cc1)c1ccc2ncsc2c1	MrgX1 antagonist -5 | MrgX1 ant reconf 73% | HEK293 Ca flux inactive | HEK293 Ca counter inactive | HEK293 Ca cntr2 inactive
C=CCN(CC=C)S(=O)(=O)c1ccc2nc(NC(=O)C(C)C)sc2c1	MrgX1 allo act 21 (no result: RGS4 inh, RGS4 act) | MrgX1 PAM conf inactive | HEK293 Ca flux inactive | HEK293 Ca counter inactive | HEK293 Ca cntr2 inactive
CC12CCC(=O)N1C(C(=O)OCc1c(Cl)cccc1Cl)CS2 (centres undefined)	MrgX1 allo act 6.55 | MrgX1 PAM conf inactive | HEK293 Ca flux inactive | HEK293 Ca counter inactive | HEK293 Ca cntr2 inactive
COc1ccc(Nc2nc(C)c3ccccc3n2)cc1	MrgX1 allo act 15 | MrgX1 PAM conf inactive | HEK293 Ca flux inactive | HEK293 Ca counter inactive | HEK293 Ca cntr2 inactive
CCn1ncc(/C=C/C(=O)NCc2cnn(C)c2C)c1C	none
CCC(=O)N(Cc1cc2cc(OC)ccc2[nH]c1=O)c1ccc(C)cc1	none
COc1cc(/C=C2\SC(=Nc3ccccc3)N(Cc3ccco3)C2=O)ccc1OC(C)C(=O)O (centres undefined)	none
O=C(N[C@@H](Cc1c[nH]c2ccccc12)C(=O)O)c1ccccc1Cl	MrgX1 allo act 17 | MrgX1 PAM conf inactive | HEK293 Ca flux inactive | HEK293 Ca counter inactive | HEK293 Ca cntr2 inactive
Cn1c(-c2ccccc2)cc2onc(-c3ccccc3)c2c1=O	MrgX1 allo act 12 (no result: RGS4 inh, RGS4 act) | MrgX1 PAM conf 21.0% | HEK293 Ca flux inactive | HEK293 Ca counter inactive | HEK293 Ca cntr2 inactive
CC(C)c1ccc(N2C(=O)CC(Sc3ncn[nH]3)C2=O)cc1 (centres undefined)	none
O=C(COc1ccccc1)N1CCN=C1SCc1ccc(F)cc1	MrgX1 allo act 8.6 | MrgX1 PAM conf inactive | HEK293 Ca flux inactive | HEK293 Ca counter inactive | HEK293 Ca cntr2 inactive
O=C(CCC1CCN(Cc2ccccc2O)CC1)NC1CC1	MrgX1 allo act 8.11 | MrgX1 PAM conf inactive | HEK293 Ca flux inactive | HEK293 Ca counter inactive | HEK293 Ca cntr2 inactive
CCOc1ccc2nc(SCC(=O)NCc3ccccc3OC)[nH]c2c1	MrgX1 allo act 15.3 | MrgX1 PAM conf inactive | HEK293 Ca flux inactive | HEK293 Ca counter inactive | HEK293 Ca cntr2 inactive
Cc1c(OC(C)C(=O)NCCCN2CCOCC2)ccc2c3c(c(=O)oc12)CCCC3 (centres undefined)	MrgX1 allo act 6.9 | MrgX1 PAM conf inactive | HEK293 Ca flux inactive | HEK293 Ca counter inactive | HEK293 Ca cntr2 inactive
Cc1ccc2[nH]c3c(N4CCCCCC4)ncnc3c2c1	none (no result: MrgX1 ag, MrgX1 allo act, MrgX1 antagonist)
Cc1sc2ncnc(NCC(C)(C)N3CCOCC3)c2c1C	MrgX1 allo act 8.7 | MrgX1 PAM conf inactive | HEK293 Ca flux inactive | HEK293 Ca counter inactive | HEK293 Ca cntr2 inactive
COc1ccc(CCNC(=O)C2Cc3ccccc3C(=O)O2)cc1 (centres undefined)	MrgX1 allo act 14.2 | MrgX1 PAM conf inactive | HEK293 Ca flux inactive | HEK293 Ca counter inactive | HEK293 Ca cntr2 inactive
CCCN(c1ccc(C(=O)OC)cc1)S(=O)(=O)c1ccccc1	MrgX1 allo act 9.8 | MrgX1 PAM conf inactive | HEK293 Ca flux inactive | HEK293 Ca counter inactive | HEK293 Ca cntr2 inactive
Clc1cc(CSc2ccccc2)nc(-c2ccccc2)n1	none

High-throughput results from PubChem BioAssay.
